Assay results taken from ChEMBL document CHEMBL4390639, “Design, Synthesis, and Biological Evaluation of Novel Allosteric Protein Disulfide Isomerase Inhibitors” (J Med Chem, 2019).

Assays:
U-87 MG [1] = experiment: Up regulation of CYYR1-AS1 gene expression in human U87MG cells at 16 uM incubated for 4 hrs followed by bromouridine addition during last 30 mins of incubation by TRIzol-reagent based Bru-Seq analysis relative to control; type: functional, U-87MG ATCC
In short: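 U87MG cells exposed to compound or DMSO vehicle for 4 h, with 2 mM bromouridine added for the final 30 min. Total RNA isolated with TRIzol; Bru-labelled nascent RNA captured on anti-BrdU antibody-conjugated magnetic beads and sequenced. Transcript abundance expressed as RPKM relative to DMSO. Experiment performed once.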

U-87 MG [2] = experiment: Up regulation of SLC7A11 gene expression in human U87MG cells at 10 uM incubated for 4 hrs followed by bromouridine addition during last 30 mins of incubation by TRIzol-reagent based Bru-Seq analysis relative to control; type: functional, U-87MG ATCC
In short: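 U87MG cells treated 4 h with test compound (10 or 16 μM, as per line) or DMSO; 2 mM bromouridine added for final 30 min. Total RNA isolated with TRIzol, Bru-labelled nascent RNA captured with anti-BrdU antibody magnetic beads and sequenced; transcript abundance (RPKM) compared with DMSO control. Single experiment.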

COC(=O)c1cccc(/C=C/C(=O)c2cccc(O)c2)c1
fold change (FC) (U-87 MG [1]): 4.3

CCCCCN(CCCCC)S(=O)(=O)c1ccc(C(=O)/C=C/c2cccc(C#N)c2)cc1
fold change (FC) (U-87 MG [2]): 20.8
